In ChEMBL document CHEMBL1671752, “Genotypic characterization of UL23 thymidine kinase and UL30 DNA polymerase of clinical isolates of herpes simplex virus: natural polymorphism and mutations associated with resistance to antivirals” (Antimicrob Agents Chemother, 2010):

Columns and labels:
Human alphaherpesvirus 2 [1] = experiment: Antiviral activity against Herpes simplex virus 2 isolate 24 harboring G39E, -1G 440 = Stop 229 mutations in thymidine kinase and A9T, P15S, L60P, E139K, H837R mutations in DNA polymerase infected in african green monkey Vero cells by plaque reduction assay; format: functional, organism-based; conditions: Human alphaherpesvirus 2, isolate 24, Vero
How it was run: (§1)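 EC50 by plaque reduction assay in Vero cells against acyclovir and foscarnet. Vero cells grown in RPMI 1640 with 2% fetal bovine serum, 2 mM glutamine, 20 μg/ml vancomycin and 20 μg/ml amikacin. KOS (HSV-1) and gHSV2 (HSV-2) run as susceptible controls in each assay. […] HSV type confirmed by immunofluorescence with type-specific monoclonal antibodies.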

Human alphaherpesvirus 2 [2] = experiment: Antiviral activity against Herpes simplex virus 2 isolate 14 harboring G39E, N78D, M70R mutations in thymidine kinase and A724V mutations in DNA polymerase infected in african green monkey Vero cells by plaque reduction assay; format: functional, organism-based; conditions: Human alphaherpesvirus 2, isolate 14, Vero; how it was run: as §1
Human alphaherpesvirus 2 [3] = experiment: Antiviral activity against Herpes simplex virus 2 isolate 13 harboring, M183I mutations in thymidine kinase and A9T, P15S, R41H, L60P, E139K, A232T mutations in DNA polymerase infected in african green monkey Vero cells by plaque reduction assay; format: functional, organism-based; conditions: Human alphaherpesvirus 2, isolate 13, Vero; how it was run: as §1
Human alphaherpesvirus 1 [4] = experiment: Antiviral activity against Herpes simplex virus 1 isolate 6 harboring N23S, K36E, R89Q, +1G 437-438 = Stop 225 mutations in thymidine kinase and S33G, A330R, A646T, S1123L, P1124H, T1208A, R1229I mutations in DNA polymerase infected in african green monkey Vero cells by plaque reduction assay; format: functional, organism-based; conditions: Human alphaherpesvirus 1, isolate 6, Vero; how it was run: as §1
Human alphaherpesvirus 1 [5] = experiment: Antiviral activity against Herpes simplex virus 1 isolate 7 harboring N23S, K36E, R89Q, +1C 464-465 = Stop 228 mutations in thymidine kinase and S33G, A330R, P1124H, T1208A, A870G mutations in DNA polymerase infected in african green monkey Vero cells by plaque reduction assay; format: functional, organism-based; conditions: Human alphaherpesvirus 1, isolate 7, Vero; how it was run: as §1
Human alphaherpesvirus 1 [6] = experiment: Antiviral activity against Herpes simplex virus 1 isolate 2 harboring C6G, N23S, K36E, R41H, A192V, A265T, L170P mutations in thymidine kinase and S33G, A330R, V905M, T1208A mutations in DNA polymerase infected in african green monkey Vero cells by plaque reduction assay; conditions: Human alphaherpesvirus 1, isolate 2, Vero
Human alphaherpesvirus 2 [7] = experiment: Antiviral activity against Herpes simplex virus 2 isolate 20 harboring G39E, -1C 467 = Stop 183 mutations in thymidine kinase and A9T, P15S, L60P, E139K, T801P mutations in DNA polymerase infected in african green monkey Vero cells by plaque reduction assay; format: functional, organism-based; conditions: Human alphaherpesvirus 2, isolate 20, Vero; how it was run: as §1
Human alphaherpesvirus 1 [8] = experiment: Antiviral activity against Herpes simplex virus 1 isolate 9 harboring N23S, K36E, R89Q, +1G 437-438 = Stop 228 mutations in thymidine kinase and S33G, A330R, V905M, A1203T, T1208A mutations in DNA polymerase infected in african green monkey Vero cells by plaque reduction assay; format: functional, organism-based; conditions: Human alphaherpesvirus 1, isolate 9, Vero; how it was run: as §1
Human alphaherpesvirus 1 [9] = experiment: Antiviral activity against Herpes simplex virus 1 isolate 8 harboring N23S, K36E, R89Q, +1G 437-438 = Stop 228 mutations in thymidine kinase and A330R, P875S, V905M, P1124H, T1208A mutations in DNA polymerase infected in african green monkey Vero cells by plaque reduction assay; format: functional, organism-based; conditions: Human alphaherpesvirus 1, isolate 8, Vero; how it was run: as §1
Human alphaherpesvirus 2 [10] = experiment: Antiviral activity against Herpes simplex virus 2 isolate 12 harboring G39E, N78D, L140F, S66P, A72S mutations in thymidine kinase and A9T, P15S, L60P mutations in DNA polymerase infected in african green monkey Vero cells by plaque reduction assay; format: functional, organism-based; conditions: Human alphaherpesvirus 2, isolate 12, Vero; how it was run: as §1
Human alphaherpesvirus 2 [11] = experiment: Antiviral activity against Herpes simplex virus 2 isolate 23 harboring G39E, N78D, L140F, +1G 439-440 = Stop 229 mutations in thymidine kinase and A9T, P15S, L60P, I291V mutations in DNA polymerase infected in african green monkey Vero cells by plaque reduction assay; format: functional, organism-based; conditions: Human alphaherpesvirus 2, isolate 23, Vero; how it was run: as §1
Human alphaherpesvirus 2 [12] = experiment: Antiviral activity against Herpes simplex virus 2 isolate 19 harboring G39E, +2G 439-440 = Stop 184 mutations in thymidine kinase and A9T, P15S, L60P, del, DGDE683-686 mutations in DNA polymerase infected in african green monkey Vero cells by plaque reduction assay; format: functional, organism-based; conditions: Human alphaherpesvirus 2, isolate 19, Vero; how it was run: as §1
Human alphaherpesvirus 1 [13] = experiment: Antiviral activity against Herpes simplex virus 1 isolate 10 harboring N23S, K36E, R89Q, A265T C336Y mutations in thymidine kinase and S33G, A330R, V905M mutations in DNA polymerase infected in african green monkey Vero cells by plaque reduction assay; format: functional, organism-based; conditions: Human alphaherpesvirus 1, isolate 10, Vero; how it was run: as §1
Human alphaherpesvirus 2 [14] = experiment: Antiviral activity against Herpes simplex virus 2 isolate 25 harboring I101S mutations in thymidine kinase and D785N, V544A mutations in DNA polymerase infected in african green monkey Vero cells by plaque reduction assay; format: functional, organism-based; conditions: Human alphaherpesvirus 2, isolate 25, Vero; how it was run: as §1
Human alphaherpesvirus 2 [15] = experiment: Antiviral activity against Herpes simplex virus 2 isolate 15 harboring R221H mutations in thymidine kinase and A9T, P15S, L60P mutations in DNA polymerase infected in african green monkey Vero cells by plaque reduction assay; format: functional, organism-based; conditions: Human alphaherpesvirus 2, isolate 15, Vero; how it was run: as §1
Human alphaherpesvirus 2 [16] = experiment: Antiviral activity against Herpes simplex virus 2 isolate 18 harboring A27T, G39E, N78D, -1C 556 = Stop 263, S29A mutations in thymidine kinase and A9T, P15S, L60P, E678G, del, DD676-677 mutations in DNA polymerase infected in african green monkey Vero cells by plaque reduction assay; format: functional, organism-based; conditions: Human alphaherpesvirus 2, isolate 18, Vero; how it was run: as §1
Human alphaherpesvirus 2 [17] = experiment: Antiviral activity against Herpes simplex virus 2 isolate 17 harboring G39E, N78D Q222Stop mutations in thymidine kinase and A9T, P15S, L60P, T801P mutations in DNA polymerase infected in african green monkey Vero cells by plaque reduction assay; format: functional, organism-based; conditions: Human alphaherpesvirus 2, isolate 17, Vero; how it was run: as §1
Human alphaherpesvirus 2 [18] = experiment: Antiviral activity against Herpes simplex virus 2 isolate 22 harboring G39E, N78D, L140F, +1G 439-440 = Stop 229 mutations in thymidine kinase and A9T, P15S, L60P, E678G, Y823C mutations in DNA polymerase infected in african green monkey Vero cells by plaque reduction assay; format: functional, organism-based; conditions: Human alphaherpesvirus 2, isolate 22, Vero; how it was run: as §1
Human alphaherpesvirus 1 [19] = experiment: Antiviral activity against Herpes simplex virus 1 isolate 1 harboring C6G N23S K36E L42P G240E A265T and A207P mutations in thymidine kinase and S33G, A330R, N425T, V905M mutations in DNA polymerase infected in african green monkey Vero cells by plaque reduction assay; format: functional, organism-based; conditions: Human alphaherpesvirus 1, isolate 1, Vero; how it was run: as §1
Human alphaherpesvirus 2 [20] = experiment: Antiviral activity against Herpes simplex virus 2 isolate 21 harboring G39E, N78D, L140F, -1C 452 = Stop 183 mutations in thymidine kinase and P15S, L60P, E678G mutations in DNA polymerase infected in african green monkey Vero cells by plaque reduction assay; format: functional, organism-based; conditions: Human alphaherpesvirus 2, isolate 21, Vero; how it was run: as §1
Human alphaherpesvirus 1 [21] = experiment: Antiviral activity against Herpes simplex virus 1 isolate 3 harboring N23S, K36E, R89Q, A265T, Y53D mutations in thymidine kinase and S33G, A330R, V905M, E1005K mutations in DNA polymerase infected in african green monkey Vero cells by plaque reduction assay; format: functional, organism-based; conditions: Human alphaherpesvirus 1, isolate 3, Vero; how it was run: as §1
Human alphaherpesvirus 1 [22] = experiment: Antiviral activity against Herpes simplex virus 1 isolate 4 harboring N23S, K36E -1C 553 = frameshift mutations in thymidine kinase and S33G, A330R, A899V, L1188F mutations in DNA polymerase infected in african green monkey Vero cells by plaque reduction assay; format: functional, organism-based; conditions: Human alphaherpesvirus 1, isolate 4, Vero; how it was run: as §1
Human alphaherpesvirus 1 [23] = experiment: Antiviral activity against Herpes simplex virus 1 isolate 11 harboring N23S, K36E, G251C, A265T, P268T, R176W mutations in thymidine kinase and S33G, A330R, P1124H, T1208A, S724N, V117L, L267M mutations in DNA polymerase infected in african green monkey Vero cells by plaque reduction assay; format: functional, organism-based; conditions: Human alphaherpesvirus 1, isolate 11, Vero; how it was run: as §1
Human alphaherpesvirus 1 [24] = experiment: Antiviral activity against Herpes simplex virus 1 isolate 5 harboring N23S, K36E, A192V, G251C, A265T, V267L, P268T, -1G 856 = frameshift mutations in thymidine kinase and A330R, V905M, T1208A, H98Y mutations in DNA polymerase infected in african green monkey Vero cells by plaque reduction assay; format: functional, organism-based; conditions: Human alphaherpesvirus 1, isolate 5, Vero; how it was run: as §1
Human alphaherpesvirus 2 [25] = experiment: Antiviral activity against Herpes simplex virus 2 isolate 16 harboring D137Stop mutations in thymidine kinase and A9T, P15S, L60P mutations in DNA polymerase infected in african green monkey Vero cells by plaque reduction assay; format: functional, organism-based; conditions: Human alphaherpesvirus 2, isolate 16, Vero; how it was run: as §1

Row | SMILES | EC50 (Human alphaherpesvirus 2 [1]) [µM] | EC50 (Human alphaherpesvirus 2 [2]) [µM] | EC50 (Human alphaherpesvirus 2 [3]) [µM] | EC50 (Human alphaherpesvirus 1 [4]) [µM] | EC50 (Human alphaherpesvirus 1 [5]) [µM] | EC50 (Human alphaherpesvirus 1 [6]) [µM] | EC50 (Human alphaherpesvirus 2 [7]) [µM] | EC50 (Human alphaherpesvirus 1 [8]) [µM] | EC50 (Human alphaherpesvirus 1 [9]) [µM] | EC50 (Human alphaherpesvirus 2 [10]) [µM] | EC50 (Human alphaherpesvirus 2 [11]) [µM] | EC50 (Human alphaherpesvirus 2 [12]) [µM] | EC50 (Human alphaherpesvirus 1 [13]) [µM] | EC50 (Human alphaherpesvirus 2 [14]) [µM] | EC50 (Human alphaherpesvirus 2 [15]) [µM] | EC50 (Human alphaherpesvirus 2 [16]) [µM] | EC50 (Human alphaherpesvirus 2 [17]) [µM] | EC50 (Human alphaherpesvirus 2 [18]) [µM] | EC50 (Human alphaherpesvirus 1 [19]) [µM] | EC50 (Human alphaherpesvirus 2 [20]) [µM] | also measured
1 | Nc1nc2c(ncn2COCCO)c(=O)[nH]1 [ACYCLOVIR] | > 50 | 24 | 33 | 26 | 31 | 11 | > 50 | > 50 | 10 | 43 | > 50 | > 50 | 22 | 42 | 11 | 18 | > 50 | > 50 | > 50 | > 50 | EC50 (Human alphaherpesvirus 1 [21]): 35 µM; EC50 (Human alphaherpesvirus 1 [22]): 16 µM; EC50 (Human alphaherpesvirus 1 [23]): > 50 µM; EC50 (Human alphaherpesvirus 1 [24]): 16 µM; EC50 (Human alphaherpesvirus 2 [25]): > 50 µM
2 | O=C(O)P(=O)(O)O [FOSCARNET] | < 66 | 92 | < 66 | < 66 | < 66 | < 66 | < 66 | 106 | < 66 | < 66 | < 66 | < 66 | < 66 | 145 | 99 | < 66 | < 66 | 76 | < 66 | 89 | EC50 (Human alphaherpesvirus 1 [21]): < 66 µM; EC50 (Human alphaherpesvirus 1 [22]): < 66 µM; EC50 (Human alphaherpesvirus 1 [23]): 644 µM; EC50 (Human alphaherpesvirus 1 [24]): < 66 µM; EC50 (Human alphaherpesvirus 2 [25]): < 66 µM
